Measured values reported in ChEMBL document CHEMBL1149249 (J Med Chem, 2004).

How the values were obtained:
[1] = system: Mus musculus; assay: Reduction of haloperidol-induced catalepsy in orally dosed CD1 mouse; type: functional; conditions: CD1, po
Summary of the method: (§1)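 Male CD-1 mice (25–30 g) received haloperidol 3 mg/kg sc. Bar test used a 4.5 cm high, 1 cm bar with a 120 s cutoff, measured every 30 min. Once baseline catalepsy was stable (about 3 h), compound or vehicle was given by oral gavage. Catalepsy was then scored every 30 min for 2 h. Analysis was one-way ANOVA with Dunnett's post hoc test.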

[2] = Metabolic stability in rat liver microsomes at 2 uM after 15 mins; type: ADME, Microsome; conditions: read-out: Stability
Summary of the method: (§2)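 Test compound at 2 μM final was incubated at 37 °C with shaking in Sprague–Dawley rat liver microsomes in 66 mM potassium phosphate pH 7.4. An NADP+/glucose-6-phosphate/MgCl2/G6P dehydrogenase regenerating system was present. Aliquots taken at 0, 15, 30 and 60 min were quenched in acetonitrile containing DPCPX internal standard. Percent parent remaining was measured by LC/MS.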

[3] = system: Rattus norvegicus; assay: Reduction of haloperidol-induced catalepsy in orally dosed Sprague-Dawley rat; type: functional; conditions: po
Summary of the method: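 Male Sprague–Dawley rats (225–275 g) were given haloperidol 1 mg/kg, with bar tests every 30 min (1 cm bar, 10 cm high, 120 s maximum). After a stable cataleptic baseline at about 3 h, compound or vehicle was dosed by oral gavage. The bar test was repeated every 30 min for 2 h. Data were analyzed by one-way ANOVA with Dunnett's test.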

[4] = biological target: Adenosine receptor A2a (Rattus norvegicus, UniProt P30543); assay: Displacement of [3H]ZM241385 from adenosine A2A receptor in rat brain membrane; type: cell membranes
[5] = biological target: T1, Adenosine receptor A1 (Rattus norvegicus, UniProt P25099); assay: Displacement of [3h]DPCPX from adenosine A receptor in rat cerebral cortex membrane
T1 sequence (P25099 whole entry): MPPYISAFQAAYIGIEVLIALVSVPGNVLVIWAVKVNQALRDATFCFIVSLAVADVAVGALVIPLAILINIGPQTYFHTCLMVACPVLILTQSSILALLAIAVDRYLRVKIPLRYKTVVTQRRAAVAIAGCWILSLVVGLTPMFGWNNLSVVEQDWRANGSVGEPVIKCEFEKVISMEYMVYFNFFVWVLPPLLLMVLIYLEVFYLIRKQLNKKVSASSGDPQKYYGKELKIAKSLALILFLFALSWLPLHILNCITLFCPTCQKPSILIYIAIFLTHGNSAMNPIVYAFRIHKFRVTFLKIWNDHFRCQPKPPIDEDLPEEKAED

[6] = Metabolic stability in rat liver microsome at 2 uM after 30 mins; type: ADME; conditions: liver microsomes, read-out: Stability; summary of the method: as §2
[7] = Metabolic stability in rat liver microsome at 2 uM after 60 mins; type: ADME; conditions: liver microsomes, read-out: Stability; summary of the method: as §2
[8] = system: Mus musculus; assay: Reduction of haloperidol-induced catalepsy in CD1 mouse within 30 mins at 3 mg/kg, po; type: functional; design: scale not given: the % may be the effect or the level left; summary of the method: as §1

Chain of Adenosine receptor A2a (P30543 whole entry): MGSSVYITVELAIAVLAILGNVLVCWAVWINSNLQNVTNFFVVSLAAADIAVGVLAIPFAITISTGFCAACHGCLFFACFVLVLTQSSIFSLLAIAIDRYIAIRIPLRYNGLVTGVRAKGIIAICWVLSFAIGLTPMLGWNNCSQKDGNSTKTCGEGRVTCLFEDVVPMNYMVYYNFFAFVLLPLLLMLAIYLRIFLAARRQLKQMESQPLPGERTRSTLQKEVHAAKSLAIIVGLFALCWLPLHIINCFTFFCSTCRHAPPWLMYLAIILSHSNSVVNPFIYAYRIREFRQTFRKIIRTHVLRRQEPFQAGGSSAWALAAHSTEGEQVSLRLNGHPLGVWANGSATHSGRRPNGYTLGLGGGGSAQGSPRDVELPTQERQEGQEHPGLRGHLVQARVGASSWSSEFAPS

| Structure (SMILES) | ED50 [1] | remaining at 0.25 h, 2 µM [2] | ED50 [3] | Ki [4] | Ki [5] | remaining at 0.5 h, 2 µM [6] | remaining at 1 h, 2 µM [7] | Activity [8] |
| --- | --- | --- | --- | --- | --- | --- | --- | --- |
| Cn1nc(C(F)(F)F)c(CN2CCN(c3nc(N)n4nc(-c5ccco5)nc4n3)CC2)c1Cl | 3 mg/kg | 14% | 3 mg/kg | – | – | – | – | – |
| Nc1nc(NC[C@H]2CCCN2Cc2c(F)cccc2F)nc2nc(-c3ccco3)nn12 | 10 mg/kg | – | 10 mg/kg | 3.6 nM (antagonist) | 427 nM (antagonist) | – | – | – |
| Nc1nc(N2CCN3CCC[C@@H]3C2)nc2nc(-c3ccco3)nn12 | – | 67% | – | 30 nM (antagonist) | 1200 nM | 75% | 61% | – |
| Nc1nc(N2CCN3C[C@@H](COc4cccc(F)c4)CC[C@H]3C2)nc2nc(-c3ccco3)nn12 (racemic) | – | 57% | – | 0.2 nM (antagonist) | 3300 nM | 36% | 12% | – |
| Nc1nc(N2CCN3C[C@@H](CO)CC[C@H]3C2)cc2nc(-c3ccco3)nn12 (racemic) | – | 100% | – | 96 nM (antagonist) | > 500 nM | 100% | 85% | >50% |
| Nc1nc(N2CCN3CCC[C@H]3C2)nc2nc(-c3ccco3)nn12 | – | 69% | – | 46 nM (antagonist) | > 500 nM | 54% | 36% | – |
| Nc1nc(N2CCN3C[C@@H](COc4ccccc4)CC[C@H]3C2)nc2nc(-c3ccco3)nn12 (racemic) | – | – | – | 21 nM (antagonist) | > 500 nM | – | – | – |
| Nc1nc(N2CCN3CCCCC3C2)cc2nc(-c3ccco3)nn12 (racemic) | – | – | – | 140 nM (antagonist) | > 500 nM | – | – | – |
| Nc1nc(N2CCN3C[C@@H](COc4ccncc4)CC[C@H]3C2)nc2nc(-c3ccco3)nn12 (racemic) | – | – | – | 25 nM (antagonist) | > 1000 nM | – | – | – |
| Nc1nc(N2CCN3C[C@@H](CNCc4cccnc4)CC[C@H]3C2)nc2nc(-c3ccco3)nn12 | – | – | – | 51 nM (antagonist) | > 500 nM | – | – | – |
| Cc1nn(C)c(Cl)c1CN(Cc1c(C)nn(C)c1Cl)C[C@H]1CC[C@H]2CN(c3nc(N)n4nc(-c5ccco5)nc4n3)CCN2C1 | – | – | – | 180 nM (antagonist) | > 1000 nM | – | – | – |
| Nc1nc(N2CCN3C[C@H](COc4cccc(F)c4)CC[C@H]3C2)nc2nc(-c3ccco3)nn12 (mixture of isomers) | – | – | – | 53 nM (antagonist) | 960 nM (antagonist) | – | – | – |
| Nc1nc(N2CCN3C[C@@H](CNCc4ccncc4)CC[C@H]3C2)nc2nc(-c3ccco3)nn12 (racemic) | – | – | – | 36 nM (antagonist) | > 500 nM | – | – | – |
| Nc1nc(N2CCN3C[C@@H](Cn4cncn4)CC[C@H]3C2)nc2nc(-c3ccco3)nn12 (racemic) | – | – | – | 4 nM (antagonist) | > 500 nM | – | – | – |
| Nc1nc(N2CCN3C[C@H](COc4ccc5ccccc5n4)CC[C@H]3C2)nc2nc(-c3ccco3)nn12 | – | – | – | 7 nM (antagonist) | > 1000 nM | – | – | – |
| Nc1nc(N2CCN3C[C@@H](CO)CC[C@H]3C2)nc2nc(-c3ccco3)nn12 (racemic) | – | 100% | – | 45 nM (antagonist) | 660 nM (antagonist) | 100% | 100% | >50% |
| Nc1nc(N2CCN3C[C@H](COc4ccncc4)CC[C@H]3C2)nc2nc(-c3ccco3)nn12 (racemic) | – | – | – | 81 nM (antagonist) | > 1000 nM | – | – | – |

| Structure (SMILES) | ED50 [1] | remaining at 0.25 h, 2 µM [2] | ED50 [3] | Ki [4] | Ki [5] | remaining at 0.5 h, 2 µM [6] | remaining at 1 h, 2 µM [7] | Activity [8] |
| --- | --- | --- | --- | --- | --- | --- | --- | --- |
| Nc1nc(NC[C@@H]2CC[C@@H]3CN(Cc4ccc(F)cc4F)CCN3C2)cc2nc(-c3ccco3)nn12 | – | – | – | 230 nM (antagonist) | > 1000 nM | – | – | – |
| Nc1nc(N2CCN3C[C@@H](COc4ncnc5ccccc45)CC[C@H]3C2)nc2nc(-c3ccco3)nn12 (racemic) | – | – | – | 19 nM (antagonist) | > 500 nM | – | – | – |
| Nc1nc(N2CCN3C[C@@H](COc4ccccc4F)CC[C@H]3C2)nc2nc(-c3ccco3)nn12 (racemic) | – | – | – | 0.9 nM (antagonist) | > 500 nM | – | – | – |
| Nc1nc(N2CCN3C[C@@H](COc4cccnc4)CC[C@H]3C2)nc2nc(-c3ccco3)nn12 (racemic) | – | – | – | 0.3 nM (antagonist) | 1400 nM | – | – | – |
| Nc1nc(N2CCN3C[C@@H](CN(Cc4ccccn4)Cc4ccccn4)CC[C@H]3C2)nc2nc(-c3ccco3)nn12 | – | – | – | 9 nM (antagonist) | > 500 nM | – | – | – |
| Cn1nc(C(F)(F)F)c(CN2CCN3C[C@@H](CNc4nc(N)n5nc(-c6ccco6)nc5n4)CC[C@@H]3C2)c1Cl (racemic) | – | – | – | > 500 nM | > 1000 nM | – | – | – |
| Nc1nc(N2CCN3C[C@@H](COc4ccc5ncccc5c4)CC[C@H]3C2)nc2nc(-c3ccco3)nn12 | – | 42% | – | 0.6 nM (antagonist) | 3500 nM | 25% | 16% | – |
| Nc1nc(N2CCN3C[C@@H](COc4cc5ccccc5cn4)CC[C@H]3C2)nc2nc(-c3ccco3)nn12 (racemic) | – | – | – | 36 nM (antagonist) | > 1000 nM | – | – | – |
| Nc1cc(N2CCN3C[C@@H](CO)CC[C@H]3C2)nc2nc(-c3ccco3)nn12 (racemic) | – | 97% | – | 230 nM (antagonist) | > 500 nM | 81% | 51% | – |
| NC[C@H]1CC[C@H]2CN(c3cc4nc(-c5ccco5)nn4c(N)n3)CCN2C1 | – | – | – | 56 nM (antagonist) | > 500 nM | – | – | – |
| Nc1nc(NC[C@@H]2CC[C@@H]3CN(c4ncccn4)CCN3C2)nc2nc(-c3ccco3)nn12 (racemic) | – | 89% | – | 0.3 nM (antagonist) | 1600 nM | 65% | 43% | – |
| Nc1nc(N2CCN3C[C@@H](COc4ccc(F)cc4F)CC[C@H]3C2)nc2nc(-c3ccco3)nn12 (racemic) | – | – | – | 70 nM (antagonist) | > 500 nM | – | – | – |
| NC[C@@H]1CC[C@H]2CN(c3cc(N)n4nc(-c5ccco5)nc4n3)CCN2C1 | – | – | – | 370 nM (antagonist) | > 500 nM | – | – | – |
| Nc1nc(N2CCN3C[C@@H](CNc4ncccn4)CC[C@H]3C2)nc2nc(-c3ccco3)nn12 (racemic) | – | – | – | 9 nM (antagonist) | 1500 nM | – | – | – |
| Nc1nc(N2CCN3C[C@@H](CNc4ncccn4)CC[C@H]3C2)cc2nc(-c3ccco3)nn12 | – | – | – | 47 nM (antagonist) | > 1000 nM | – | – | – |
| Nc1nc(N2CCN3C[C@@H](CN(Cc4ccncc4)Cc4ccncc4)CC[C@H]3C2)nc2nc(-c3ccco3)nn12 (racemic) | – | – | – | 3 nM (antagonist) | 6000 nM | – | – | – |
